{"source": "ChEMBL document CHEMBL1828538", "about": "“Synthesis and pharmacological evaluation of indole-based sigma receptor ligands” (Eur J Med Chem, 2011)", "key": {"[1]": {"test": "Displacement of radioligand from adrenergic beta1 receptor assessed as 50% receptor inhibition at 10^-7 M", "method_in_brief": "(§1)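 Part of a contracted (NovaScreen) panel of 64 radioligand/enzyme assays, with the test compound run at 10⁻⁵ M and 10⁻⁷ M. Each assay was scored by whether radioligand displacement exceeded 50% at each concentration.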"}, "[2]": {"test": "Displacement of radioligand from adrenergic alpha2 receptor assessed as 50% receptor inhibition at 10^-5 M", "method_in_brief": "as §1"}, "[3]": {"test": "Displacement of radioligand from adrenergic alpha1 receptor assessed as 50% receptor inhibition at 10^-5 M", "method_in_brief": "as §1"}, "[4]": {"test": "Displacement of radioligand from adrenergic beta1 receptor assessed as 50% receptor inhibition at 10^-5 M", "method_in_brief": "as §1"}, "[5]": {"biological_target": "T1, Substance-K receptor (Homo sapiens) (UniProt P21452)", "T1 sequence (whole entry)": "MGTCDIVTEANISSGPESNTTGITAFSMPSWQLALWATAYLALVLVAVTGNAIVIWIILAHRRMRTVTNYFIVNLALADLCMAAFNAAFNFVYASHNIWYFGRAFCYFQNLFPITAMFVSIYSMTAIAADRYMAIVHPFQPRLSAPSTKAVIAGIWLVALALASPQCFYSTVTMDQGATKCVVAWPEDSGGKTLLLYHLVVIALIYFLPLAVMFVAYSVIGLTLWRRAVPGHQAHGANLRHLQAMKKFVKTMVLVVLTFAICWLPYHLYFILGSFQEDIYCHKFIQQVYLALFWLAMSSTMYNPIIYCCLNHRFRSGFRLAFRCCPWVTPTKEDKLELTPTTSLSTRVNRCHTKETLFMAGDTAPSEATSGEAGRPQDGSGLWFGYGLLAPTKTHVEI", "test": "Displacement of radioligand from neurokinin NK2 receptor assessed as 50% receptor inhibition at 10^-5 M", "method_in_brief": "as §1"}}, "note": "Activity calls are given as the source filed them. The rule behind the calls is not given here."}
{"smiles": "COc1cc2c(cc1OC)CN(CCCCn1cc(-c3ccc(F)cc3)c3ccccc31)CC2", "values": [{"measurement": "inhibition", "setting": "[1]", "result": "inactive"}, {"measurement": "inhibition", "setting": "[2]", "result": "Active"}, {"measurement": "inhibition", "setting": "[3]", "result": "Active"}, {"measurement": "inhibition", "setting": "[4]", "result": "Active"}, {"measurement": "inhibition", "setting": "[5]", "result": "Active"}]}
